Structures are written as SMILES.

The first assay is filed under the species Mus musculus. Nature of the assay: Percent plasma glucose concentration of drug treated mice (ob/ob) relative to vehicle control animals. Format: functional. In short, it runs like this:
(§1)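 Female ob/ob mice, 10 weeks old, fed ad libitum, in groups of 7–11. Dosed po once daily for 4 days in 0.5% methyl cellulose vehicle. Decapitated the next morning; 0.1 mL blood into saline with Trasylol and EDTA; plasma glucose by autoanalyzer. Reciprocal-transformed (y = 160/x) harmonic mean given as % of vehicle. Bonferroni-adjusted comparisons.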
With `O=C(Nc1ccc(CCCCc2nn[nH]n2)cc1)C(F)(F)C(F)(F)C(F)(F)C(F)(F)C(F)(F)C(F)(F)C(F)(F)F`, the Activity is on record as 73%.

`O=C(Nc1ccc(CCc2nn[nH]n2)cc1)C(F)(F)C(F)(F)C(F)(F)C(F)(F)C(F)(F)C(F)(F)C(F)(F)F` gave an Activity of 119%.

The molecule `O=C(Nc1cccc2ncccc12)C(F)(F)C(F)(F)C(F)(F)C(F)(F)C(F)(F)C(F)(F)C(F)(F)F` registered an Activity of 64%.

Regarding `O=C(Nc1ccccc1)C(F)(F)C(F)(F)C(F)(F)C(F)(F)C(F)(F)C(F)(F)C(F)(F)F`, the Activity is given as 74%.

In turn, `CCOC(=O)C(F)(F)C(F)(F)C(F)(F)C(F)(F)C(F)(F)C(F)(F)C(F)(F)F` showed an Activity of 72%.

Regarding `CCCCCCCCCCCCCCCCCC(=O)Nc1ccc(Cc2nn[nH]n2)cc1`, the Activity is reported as 108%.

As to `O=C(O)C(F)(F)C(F)(F)C(F)(F)C(F)(F)C(F)(F)C(F)(F)C(F)(F)F`, the Activity is listed as 60%.

Regarding `O=C(Nc1ccc(Cc2nnn[nH]2)cc1)C(F)(F)C(F)(F)C(F)(F)C(F)(F)C(F)(F)C(F)(F)C(F)(F)C(F)(F)C(F)(F)C(F)F`, the Activity is given as 62%.

`COc1ccc2c(c1)CCCN2C(=O)C(F)(F)C(F)(F)C(F)(F)C(F)(F)C(F)(F)C(F)(F)C(F)(F)F` showed an Activity of 132%.

For `CCCCCCCCC(=O)NCCCCCc1nnn[nH]1`, the Activity was 100%.

In the case of `O=C(Nc1ccc(Cc2nnn[nH]2)cc1)C(F)(F)C(F)(F)C(F)(F)C(F)(F)C(F)(F)C(F)(F)F`, the Activity came to 93%.

Molecule `O=C(Nc1cccnc1)C(F)(F)C(F)(F)C(F)(F)C(F)(F)C(F)(F)C(F)(F)C(F)(F)F` displayed an Activity of 74%.

As for `O=C(N1CCCc2ccccc21)C(F)(F)C(F)(F)C(F)(F)C(F)(F)C(F)(F)C(F)(F)C(F)(F)F`, the Activity was 115%.

Consider `O=C(NCCCCCc1nnn[nH]1)C(F)(F)C(F)(F)C(F)(F)F`, for which the Activity came to 91%.

As for `O=C(Nc1ccccn1)C(F)(F)C(F)(F)C(F)(F)C(F)(F)C(F)(F)C(F)(F)C(F)(F)F`, the Activity stood at 56%.

Take `O=C(N1CCc2ccccc2C1)C(F)(F)C(F)(F)C(F)(F)C(F)(F)C(F)(F)C(F)(F)C(F)(F)F`: the Activity is given as 87%.

In turn, `O=C(Nc1ccc(CCCc2nn[nH]n2)cc1)C(F)(F)C(F)(F)C(F)(F)F` had an Activity of 72%.

`NCC(F)(F)C(F)(F)C(F)(F)C(F)(F)C(F)(F)C(F)(F)C(F)(F)F` had an Activity of 84%.

The molecule `O=C(NCCCCCc1nn[nH]n1)C(F)(F)C(F)(F)C(F)(F)C(F)(F)C(F)(F)C(F)(F)C(F)(F)F` registered an Activity of 54%.

In the case of `O=C(Nc1ccc(Cc2nnn[nH]2)cc1)C(F)(F)C(F)(F)C(F)(F)C(F)(F)C(F)(F)C(F)(F)C(F)(F)C(F)F`, the Activity was 65%.

`O=C(NCC(F)(F)C(F)(F)C(F)(F)F)c1ccc(Cc2nn[nH]n2)cc1` displayed an Activity of 90%.

Molecule `O=C(Nc1ccc(CCc2nn[nH]n2)cc1)C(F)(F)C(F)(F)C(F)(F)F` registered an Activity of 76%.

Consider `Cc1csc(=N)n1C(=O)C(F)(F)C(F)(F)C(F)(F)C(F)(F)C(F)(F)C(F)(F)C(F)(F)F`, for which the Activity is given as 94%.

For the molecule `O=C(N1CCN(c2ccccn2)CC1)C(F)(F)C(F)(F)C(F)(F)C(F)(F)C(F)(F)C(F)(F)C(F)(F)F`, the Activity was 76%.

`O=C(Nc1ncccn1)C(F)(F)C(F)(F)C(F)(F)C(F)(F)C(F)(F)C(F)(F)C(F)(F)F` came in with an Activity of 49%.

Molecule `O=C(Nc1cccc(Cc2nn[nH]n2)c1)C(F)(F)C(F)(F)C(F)(F)C(F)(F)C(F)(F)C(F)(F)C(F)(F)F` displayed an Activity of 60%.

`O=C(NO)C(F)(F)C(F)(F)C(F)(F)C(F)(F)C(F)(F)C(F)(F)C(F)(F)F` registered an Activity of 52%.

Take `O=C(NCc1ccccc1)C(F)(F)C(F)(F)C(F)(F)C(F)(F)C(F)(F)C(F)(F)C(F)(F)F`: the Activity was 106%.

As for `O=C(Nc1ccc(Cc2nn[nH]n2)cc1)C(F)(F)C(F)(F)C(F)(F)F`, the Activity was found to be 96%.

`O=C(NCCCCCc1nn[nH]n1)C(F)(F)C(F)(F)C(F)(F)C(F)(F)C(F)(F)C(F)(F)C(F)(F)C(F)(F)F` showed an Activity of 57%.

`O=C(Nc1cccc(Cc2nn[n-]n2)c1)C(F)(F)C(F)(F)C(F)(F)F.[Na+]` yielded an Activity of 71%.

Take `O=C(NCCCCCc1nn[n-]n1)C(F)(F)C(F)(F)C(F)(F)C(F)(F)C(F)(F)C(F)(F)C(F)(F)C(F)(F)F.[Na+]`: the Activity was 62%.

In turn, `O=C(NCCCCCc1nn[n-]n1)C(F)(F)C(F)(F)C(F)(F)C(F)(F)C(F)(F)C(F)(F)C(F)(F)F.[Na+]` returned an Activity of 48%.

As for `O=C(Nc1ccc(Cc2nn[n-]n2)cc1)C(F)(F)C(F)(F)C(F)(F)C(F)(F)C(F)(F)C(F)(F)C(F)(F)F.[Na+]`, the Activity is on record as 55%.

On to `O=C(Nc1ccccc1Cc1nn[n-]n1)C(F)(F)C(F)(F)C(F)(F)F.[Na+]`, for which the Activity amounted to 84%.

In turn, `CN(C(=O)C(F)(F)C(F)(F)C(F)(F)C(F)(F)C(F)(F)C(F)(F)C(F)(F)F)c1ccc(Cc2nnn(C)n2)cc1` returned an Activity of 70%.

Turning to `O=C(Nc1ccc(Cc2nn[nH]n2)cc1)c1cc(C(F)(F)F)cc(C(F)(F)F)c1`, the Activity worked out at 82%.

Regarding `O=C(Nc1ccc(F)cc1)C(F)(F)C(F)(F)C(F)(F)C(F)(F)C(F)(F)C(F)(F)C(F)(F)F`, the Activity is 91%.

Take `O=C(Nc1ccc(Cc2nnn[nH]2)cc1)C(F)(F)C(F)(F)F`: the Activity stood at 86%.

As for `O=C(NCCc1ccccn1)C(F)(F)C(F)(F)C(F)(F)C(F)(F)C(F)(F)C(F)(F)C(F)(F)F`, the Activity came out at 63%.

`O=C(NCCc1nnn[nH]1)C(F)(F)C(F)(F)C(F)(F)C(F)(F)C(F)(F)C(F)(F)C(F)(F)C(F)(F)F` had an Activity of 65%.

With `O=C(O)C(F)(F)C(F)(F)C(F)(F)F`, the Activity is 101%.

Regarding `O=C(NCCCCCc1nnn[nH]1)C(F)(F)F`, the Activity amounted to 95%.

On to `NC(=O)C(F)(F)C(F)(F)C(F)(F)C(F)(F)C(F)(F)C(F)(F)C(F)(F)F`, for which the Activity came out at 65%.

As to `O=C(Nc1ccc(Cc2nnn[nH]2)cc1)C(F)(F)C(F)(F)C(F)(F)C(F)(F)C(F)(F)C(F)(F)C(F)(F)C(F)(F)C(F)(F)F`, the Activity is on record as 71%.

Molecule `O=C(Nc1ccccc1Cc1nn[nH]n1)C(F)(F)C(F)(F)C(F)(F)F` displayed an Activity of 91%.

Regarding `O=C(Nc1ccc(-c2nn[nH]n2)cc1)C(F)(F)C(F)(F)C(F)(F)C(F)(F)C(F)(F)C(F)(F)C(F)(F)F`, the Activity stood at 82%.

On to `O=C(Nc1ccccc1O)C(F)(F)C(F)(F)C(F)(F)C(F)(F)C(F)(F)C(F)(F)C(F)(F)F`, for which the Activity is recorded as 85%.

Molecule `O=C(NCC(F)(F)C(F)(F)C(F)(F)F)c1cccc(Cc2nn[nH]n2)c1` displayed an Activity of 93%.

As to `O=C(Nc1ccc(Cc2nnn[nH]2)cc1)C(F)(F)C(F)(F)C(F)(F)C(F)(F)C(F)(F)C(F)(F)C(F)(F)C(F)(F)F`, the Activity came to 63%.

In the case of `O=C(Nc1ccc(CCCc2nn[nH]n2)cc1)C(F)(F)C(F)(F)C(F)(F)C(F)(F)C(F)(F)C(F)(F)C(F)(F)F`, the Activity was found to be 63%.

Molecule `O=C(Nc1ccccc1Cc1nn[nH]n1)C(F)(F)C(F)(F)C(F)(F)C(F)(F)C(F)(F)C(F)(F)C(F)(F)F` had an Activity of 66%.

Molecule `O=C(N(Cc1ccccc1)c1cccc(Cc2nn[nH]n2)c1)C(F)(F)C(F)(F)C(F)(F)F` had an Activity of 78%.

Regarding `O=C(Nc1ccc(Cc2nnn[nH]2)cc1)C(F)(F)F`, the Activity amounted to 104%.

In turn, `OCC(F)(F)C(F)(F)C(F)(F)C(F)(F)C(F)(F)C(F)(F)C(F)F` had an Activity of 67%.

As to `O=C(Nc1ccc(Cc2nnn[nH]2)cc1)C(F)(F)C(F)(F)C(F)(F)C(F)(F)F`, the Activity was 92%.

Molecule `O=C(Nc1ccc(Cc2nn[nH]n2)cc1)c1c(F)c(F)c(F)c(F)c1F` displayed an Activity of 75%.

The molecule `O=C(Nc1nn[nH]n1)C(F)(F)C(F)(F)C(F)(F)C(F)(F)C(F)(F)C(F)(F)C(F)(F)F` had an Activity of 64%.

Regarding `O=C(Nc1cccc(Cc2nn[nH]n2)c1)C(F)(F)C(F)(F)C(F)(F)F`, the Activity is listed as 86%.

Consider `O=C(Nc1ccc(Cc2nnnn2Cc2ccccc2)cc1)C(F)(F)C(F)(F)C(F)(F)C(F)(F)C(F)(F)C(F)(F)C(F)(F)F`, for which the Activity is 82%.

Consider `CC1(COc2ccc(CC3SC(=O)NC3=O)cc2)CCCCC1` (centres undefined) [CIGLITAZONE], for which the Activity worked out at 70%.

As to `CCNS(=O)(=O)C(F)(F)C(F)(F)C(F)(F)C(F)(F)C(F)(F)C(F)(F)C(F)(F)C(F)(F)F` [SULFLURAMID], the Activity is on record as 90%.

For the next assay, the system named is Mus musculus. Nature of the assay: Percent plasma glucose concentration of drug treated mice (ob/ob) relative to vehicle control animals following 75 mg/kg administration. It counts as functional. In short, it runs like this:
as §1
For the molecule `O=C(O)C(F)(F)C(F)(F)C(F)(F)C(F)(F)C(F)(F)C(F)(F)F`, the Activity turned out to be 107%.

Regarding `O=C(Nc1ccc(Cc2nn[nH]n2)cc1)c1ccc(C(F)(F)F)cc1`, the Activity worked out at 130%.

For the molecule `O=C(O)C(F)(F)C(F)(F)C(F)(F)C(F)(F)F`, the Activity is reported as 133%.

For `CCCCNC(=O)C(F)(F)C(F)(F)C(F)(F)C(F)(F)C(F)(F)C(F)(F)C(F)(F)F`, the Activity is reported as 70%.

`OC(c1ccccc1)C(F)(F)C(F)(F)C(F)(F)C(F)(F)C(F)(F)C(F)(F)C(F)(F)C(F)(F)F` (centres undefined) registered an Activity of 64%.

Molecule `N#CCc1ccc(NC(=O)C(F)(F)C(F)(F)C(F)(F)C(F)(F)C(F)(F)C(F)(F)C(F)(F)F)cc1` displayed an Activity of 69%.

Turning to `Cc1ccc(NC(=O)C(F)(F)C(F)(F)C(F)(F)C(F)(F)C(F)(F)C(F)(F)C(F)(F)F)cc1`, the Activity amounted to 58%.

In turn, `O=C(CCC(F)(F)F)Nc1ccc(Cc2nn[nH]n2)cc1` returned an Activity of 104%.

`COC(=O)NCC(F)(F)C(F)(F)C(F)(F)C(F)(F)C(F)(F)C(F)(F)C(F)(F)F` registered an Activity of 57%.

For `FC(F)(F)C(F)(F)C(F)(F)CNc1ccc(Cc2nn[nH]n2)cc1`, the Activity worked out at 99%.

Molecule `O=C(Nc1ccc(-c2nn[nH]n2)cc1)C(F)(F)C(F)(F)C(F)(F)F` yielded an Activity of 75%.

For the molecule `O=C(O)C(F)(F)C(F)(F)C(F)(F)C(F)(F)C(F)(F)C(F)(F)C(F)(F)C(F)(F)F`, the Activity is listed as 124%.

(Values after ChEMBL document CHEMBL1125399, “Perfluorocarbon-based antidiabetic agents” (1992).)
